The source made the active and inactive calls. The calls are words filed in the database; no cut-off is given here.
Assays:
Coagulation factor X [1] = molecular target: T1, Coagulation factor X (Homo sapiens, UniProt P00742); test: Inhibition of human factor 10a using S-2222 chromogenic substrate assessed as hydrolysis by microplate reader
Mus musculus = test: Anticoagulant activity in ICR mouse plasma assessed as prolongation of prothombin time at 100 mg/kg, po after 0.5 to 2 hrs relative to untreated control; type: functional
Method in brief: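 Male ICR mice (30–37 g) given compound dissolved or suspended in 0.5% methyl cellulose, 100 mg/kg by gastric tube. PT measured by coagulometer at 37 °C with thromboplastin; expressed as fold of vehicle-treated baseline; n = 3.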

Coagulation factor X [2] = molecular target: T1, Coagulation factor X; test: Inhibition of human factor 10a using S-2222 chromogenic substrate assessed as hydrolysis at 1.36 uM by microplate reader
Method in brief: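 Purified human fXa with chromogenic substrate S-2222 and inhibitor in 0.05 M Tris-HCl pH 8.4 or 0.15 M NaCl; reaction started with enzyme. Hydrolysis read continuously at 405 nm, 37 °C. Percent inhibition at final inhibitor 1.36 µM, single run.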

Plasma [3] = test: Anticoagulant activity in human plasma assessed as concentration required to double clotting time; type: functional
Method in brief: (§1)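 Citrated plasma (human or mouse) spun at 3000 rpm for 10 min and stored at −40 °C. Clotting times read on a coagulometer at 37 °C; PT with thromboplastin, compared with a distilled water control. CT2 (concentration doubling clotting time) taken from each concentration–response curve; three determinations, mean reported.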

Plasma [4] = test: Anticoagulant activity in mouse plasma assessed as concentration required to prolong prothombin time; type: functional; method in brief: as §1
Trypsin = Trypsin (Homo sapiens, UniProt P07477+P07478+P35030); test: Inhibition of human Trypsin using S-2222 chromogenic substrate assessed as hydrolysis by microplate reader
Prothrombin = Prothrombin (Homo sapiens, UniProt P00734); test: Inhibition of human Thrombin using S-2238 chromogenic substrate assessed as hydrolysis by microplate reader

T1 sequence (P00742 41-179 limits assumed): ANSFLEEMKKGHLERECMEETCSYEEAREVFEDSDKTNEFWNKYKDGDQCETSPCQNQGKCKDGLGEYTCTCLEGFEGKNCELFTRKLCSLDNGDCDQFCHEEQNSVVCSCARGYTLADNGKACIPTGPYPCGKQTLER
T1 sequence (P00742 235-488 limits assumed): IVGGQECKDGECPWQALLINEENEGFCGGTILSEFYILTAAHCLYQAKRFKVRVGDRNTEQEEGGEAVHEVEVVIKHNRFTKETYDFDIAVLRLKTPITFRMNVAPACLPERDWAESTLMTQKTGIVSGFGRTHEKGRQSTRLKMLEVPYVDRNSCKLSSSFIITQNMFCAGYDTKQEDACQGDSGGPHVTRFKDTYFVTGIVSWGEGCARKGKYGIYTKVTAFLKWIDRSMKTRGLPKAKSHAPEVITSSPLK

IC50 (Coagulation factor X [1])	inhibition (Coagulation factor X [2])	Compound	other results
61 nM		COc1ccc(NC(=O)c2ccc(C)c(O)c2NC(=O)c2ccc(N3CCCN(C)CC3)cc2)cc1.Cl	Ratio (Mus musculus): 0.95
	inactive	CN1CCCN(c2ccc(C(=O)Nc3ccccc3C(=O)Nc3nc4ccccc4[nH]3)cc2)CC1	
220 nM		COc1ccc(NC(=O)c2cccc(O)c2NC(=O)c2ccc(N3CCCN(C)CC3)cc2)nc1.Cl	Ratio (Mus musculus): 2.03
1.5 nM		CN1CCCN(c2ccc(C(=O)Nc3c(O[C@@H]4O[C@H](C(=O)O)[C@@H](O)[C@H](O)[C@H]4O)cc(Cl)cc3C(=O)Nc3ccc(Cl)cn3)cc2)CC1	Activity (Plasma [3]): 0.27 µM; Activity (Plasma [4]): 0.28 µM; IC50 (Trypsin): > 100000 nM; IC50 (Prothrombin): > 100000 nM
290 nM		Cc1ccc(NC(=O)c2cccc(O)c2NC(=O)c2ccc(N3CCCN(C)CC3)cc2)nc1.Cl	Ratio (Mus musculus): 2.13
	76%	CN1CCCN(c2ccc(C(=O)Nc3ccccc3C(=O)Nc3cccc(Cl)c3)cc2)CC1	
	39%	COc1ccc(NC(=O)c2ccccc2NC(=O)c2ccc(N3CCCN(C)CC3)cc2)cc1Cl	
	9%	Cc1cccc(NC(=O)c2ccccc2NC(=O)c2ccc(N3CCCN(C)CC3)cc2)n1	
16 nM		CN1CCCN(c2ccc(C(=O)Nc3c(O)cccc3C(=O)Nc3ccc(Cl)cn3)cc2)CC1.Cl	Ratio (Mus musculus): 3.61
	38%	CN1CCCN(c2ccc(C(=O)Nc3ccccc3C(=O)Nc3ccccn3)cc2)CC1	
	32%	CN1CCCN(c2ccc(C(=O)Nc3ccccc3C(=O)Nc3ccc(OC(F)(F)F)cc3)cc2)CC1	
	7%	COc1ccc(NC(=O)c2ccccc2NC(=O)c2ccc(N3CCCN(C)CC3)cc2)cn1	
66 nM		COc1ccc(NC(=O)c2cccc(O[C@@H]3O[C@H](C(=O)O)[C@@H](O)[C@H](O)[C@H]3O)c2NC(=O)c2ccc(N3CCCN(C)CC3)cc2)cc1	
3.6 nM		CN1CCCN(c2ccc(C(=O)Nc3ccc(Cl)cc3C(=O)Nc3ccc(Cl)cn3)cc2)CC1.Cl	Ratio (Mus musculus): 1.21
	11%	CN1CCCN(c2ccc(C(=O)Nc3ccccc3C(=O)Nc3ccccc3Cl)cc2)CC1	
	inactive	Cc1cc(NC(=O)c2ccccc2NC(=O)c2ccc(N3CCCN(C)CC3)cc2)sn1	
	40%	COc1cccc(NC(=O)c2ccccc2NC(=O)c2ccc(N3CCCN(C)CC3)cc2)c1	
		CS(=O)(=O)c1ccccc1-c1ccc(NC(=O)c2cc(C(F)(F)F)nn2-c2cccc(CN)c2)c(F)c1.Cl	Activity (Plasma [3]): 0.67 µM; Activity (Plasma [4]): 0.7 µM
	15%	CCc1ccc(NC(=O)c2ccccc2NC(=O)c2ccc(N3CCCN(C)CC3)cc2)cc1	

IC50 (Coagulation factor X [1])	inhibition (Coagulation factor X [2])	Compound	other results
	94%	Cc1ccc(NC(=O)c2ccccc2NC(=O)c2ccc(N3CCCN(C)CC3)cc2)cc1	
	inactive	CN1CCCN(c2ccc(C(=O)Nc3ccccc3C(=O)Nc3ccc4ccccc4n3)cc2)CC1	
	85%	COc1ccc(NC(=O)c2ccccc2NC(=O)c2ccc(N3CCCN(C)CC3)cc2)cc1.Cl	Ratio (Mus musculus): 1.02
	23%	CC(C)c1ccc(NC(=O)c2ccccc2NC(=O)c2ccc(N3CCCN(C)CC3)cc2)cc1	
	inactive	COc1ccc(NC(=O)c2ccccc2NC(=O)c2ccc(N3CCCN(C)CC3)cc2)cc1OC	
150 nM		COc1ccc(NC(=O)c2cccc(O)c2NC(=O)c2ccc(N3CCCN(C)CC3)cc2)cc1.Cl	Ratio (Mus musculus): 1.97
68 nM		COc1ccc(NC(=O)c2cc(Cl)cc(O)c2NC(=O)c2ccc(N3CCCN(C)CC3)cc2)cc1.Cl	Ratio (Mus musculus): 3.91
6.9 nM		CN1CCCN(c2ccc(C(=O)Nc3c(O)cccc3C(=O)Nc3ccc(Cl)cc3)cc2)CC1.Cl	Ratio (Mus musculus): 2.67
	56%	Cc1ccnc(NC(=O)c2ccccc2NC(=O)c2ccc(N3CCCN(C)CC3)cc2)c1	
	inactive	Cc1cc(NC(=O)c2ccccc2NC(=O)c2ccc(N3CCCN(C)CC3)cc2)n[nH]1	
	88%	Cc1cccc(NC(=O)c2ccccc2NC(=O)c2ccc(N3CCCN(C)CC3)cc2)c1	
	73%	Cc1ccc(NC(=O)c2ccccc2NC(=O)c2ccc(N3CCCN(C)CC3)cc2)nc1	
	24%	CN1CCCN(c2ccc(C(=O)Nc3ccccc3C(=O)Nc3ccc(N(C)C)cc3)cc2)CC1	
68 nM		Cc1ccc(NC(=O)c2cccc(O)c2NC(=O)c2ccc(N3CCCN(C)CC3)cc2)cc1.Cl	Ratio (Mus musculus): 2.11
	100%	CN1CCCN(c2ccc(C(=O)Nc3ccccc3C(=O)Nc3ccc(Cl)cc3)cc2)CC1	
	22%	CN1CCCN(c2ccc(C(=O)Nc3ccccc3C(=O)Nc3ccc(Oc4ccccc4)cc3)cc2)CC1	
8.7 nM		CN1CCCN(c2ccc(C(=O)Nc3c(O)cc(Cl)cc3C(=O)Nc3ccc(Cl)cn3)cc2)CC1.Cl	Ratio (Mus musculus): 7.8
	16%	Cc1ccccc1NC(=O)c1ccccc1NC(=O)c1ccc(N2CCCN(C)CC2)cc1	

From ChEMBL document CHEMBL3352298, “Identification of potent orally active factor Xa inhibitors based on conjugation strategy and application of predictable fragment recommender system” (Bioorg Med Chem, 2015)
